According to ChEMBL document CHEMBL5653613 (Mol Cancer Ther, 2013):
Calls of active or inactive are those of the source. No cut-off for these calls is given here.

How the values were obtained:
[1] = system: ZR-75-1; experiment: Induction of polyploidy in human ZR-75-1 cells at 5 uM incubated for 72 hrs by microscopic analysis; format: functional, cell-based
In short: (§1)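 Cells stained with Hema-3 and photographed under a light microscope with CCD camera. Polyploid cells scored as percent of the population.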

[2] = biological target: Macrophage-stimulating protein receptor (Homo sapiens, UniProt Q04912); experiment: Inhibition of RON (unknown origin)
[3] = system: MCF7; experiment: Induction of polyploidy in human MCF7 cells at 5 uM incubated for 72 hrs by microscopic analysis; format: functional, cell-based; in short: as §1
[4] = biological target: Hepatocyte growth factor receptor (Homo sapiens, UniProt P08581); experiment: Inhibition of MET (unknown origin)
[5] = system: T47D; experiment: Induction of polyploidy in human T47D cells at 5 uM incubated for 72 hrs by microscopic analysis; format: functional, cell-based; in short: as §1
[6] = system: T47D; experiment: Induction of cell cycle arrest in human T47D cells at 5 umol/L preincubated for 24 hrs followed by extensive compound washout and subsequent culturing in compound-free media measured for 60 to 120 mins by immunofluorescence staining based analysis; format: functional; details: dose 5.0 µmol/L
In short: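 T-47D cells were treated at 37°C with 5 µmol/L for 24 h, washed extensively, then cultured in DMEM with 10% FBS for 30, 60 and 120 min. α- and γ-tubulin were detected by immunofluorescence with DAPI, imaged at 400×. The control was a 24 h preincubation with 5 µmol/L RO-3306. One of 2 experiments.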

[7] = system: T47D; experiment: Cytotoxicity against human T47D cells assessed as inhibition of cell viability incubated for 72 hrs by MTS assay; format: functional, cell-based
In short: (§2)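 Untreated cells were seeded at 5,000 cells/well in 96-well plates and run as the control. They were exposed in triplicate for 72 h to graded doxorubicin, bleomycin, cisplatin, paclitaxel or methotrexate (nmol/L range). Viability was read by MTS assay and IC50 was calculated.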

[8] = system: ZR-75-1; experiment: Cytotoxicity against human ZR-75-1 cells assessed as inhibition of cell viability incubated for 72 hrs by MTS assay; format: functional, cell-based; in short: as §2

Macrophage-stimulating protein receptor, sequence (Q04912 25-304 limits assumed): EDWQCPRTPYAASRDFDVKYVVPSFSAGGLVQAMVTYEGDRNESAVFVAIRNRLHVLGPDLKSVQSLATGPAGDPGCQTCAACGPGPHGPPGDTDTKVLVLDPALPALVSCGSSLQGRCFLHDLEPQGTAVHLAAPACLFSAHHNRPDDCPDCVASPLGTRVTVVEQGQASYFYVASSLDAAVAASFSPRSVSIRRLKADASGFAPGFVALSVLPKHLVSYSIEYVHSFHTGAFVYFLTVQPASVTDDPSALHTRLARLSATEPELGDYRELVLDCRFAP
Macrophage-stimulating protein receptor, sequence (Q04912 310-1400 limits assumed): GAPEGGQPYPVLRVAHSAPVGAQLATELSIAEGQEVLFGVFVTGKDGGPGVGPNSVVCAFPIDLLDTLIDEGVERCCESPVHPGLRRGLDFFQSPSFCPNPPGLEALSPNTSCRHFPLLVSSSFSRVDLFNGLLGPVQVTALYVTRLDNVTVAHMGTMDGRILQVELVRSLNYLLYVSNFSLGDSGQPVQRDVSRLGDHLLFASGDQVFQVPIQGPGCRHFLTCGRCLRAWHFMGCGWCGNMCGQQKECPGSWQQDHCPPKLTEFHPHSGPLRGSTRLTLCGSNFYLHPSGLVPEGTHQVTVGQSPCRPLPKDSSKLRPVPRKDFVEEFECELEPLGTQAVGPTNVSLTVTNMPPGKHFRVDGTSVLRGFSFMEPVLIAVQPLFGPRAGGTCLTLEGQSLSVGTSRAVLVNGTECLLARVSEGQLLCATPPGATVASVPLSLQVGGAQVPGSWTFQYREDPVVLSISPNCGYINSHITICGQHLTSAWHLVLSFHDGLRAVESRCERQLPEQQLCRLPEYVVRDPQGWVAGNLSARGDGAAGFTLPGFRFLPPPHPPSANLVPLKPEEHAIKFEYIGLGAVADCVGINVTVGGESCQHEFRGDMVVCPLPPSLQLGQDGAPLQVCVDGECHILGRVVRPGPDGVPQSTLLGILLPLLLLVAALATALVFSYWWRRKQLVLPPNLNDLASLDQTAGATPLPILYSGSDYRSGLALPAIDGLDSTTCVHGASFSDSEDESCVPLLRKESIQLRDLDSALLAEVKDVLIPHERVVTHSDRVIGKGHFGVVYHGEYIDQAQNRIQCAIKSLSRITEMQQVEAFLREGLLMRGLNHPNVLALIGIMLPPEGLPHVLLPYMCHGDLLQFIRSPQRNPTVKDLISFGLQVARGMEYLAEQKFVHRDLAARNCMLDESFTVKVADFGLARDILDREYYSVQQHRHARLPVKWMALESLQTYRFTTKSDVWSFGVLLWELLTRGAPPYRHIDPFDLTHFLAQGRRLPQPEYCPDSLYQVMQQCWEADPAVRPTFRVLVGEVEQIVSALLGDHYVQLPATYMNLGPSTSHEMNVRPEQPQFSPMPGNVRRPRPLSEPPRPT
Hepatocyte growth factor receptor, sequence (P08581 whole entry): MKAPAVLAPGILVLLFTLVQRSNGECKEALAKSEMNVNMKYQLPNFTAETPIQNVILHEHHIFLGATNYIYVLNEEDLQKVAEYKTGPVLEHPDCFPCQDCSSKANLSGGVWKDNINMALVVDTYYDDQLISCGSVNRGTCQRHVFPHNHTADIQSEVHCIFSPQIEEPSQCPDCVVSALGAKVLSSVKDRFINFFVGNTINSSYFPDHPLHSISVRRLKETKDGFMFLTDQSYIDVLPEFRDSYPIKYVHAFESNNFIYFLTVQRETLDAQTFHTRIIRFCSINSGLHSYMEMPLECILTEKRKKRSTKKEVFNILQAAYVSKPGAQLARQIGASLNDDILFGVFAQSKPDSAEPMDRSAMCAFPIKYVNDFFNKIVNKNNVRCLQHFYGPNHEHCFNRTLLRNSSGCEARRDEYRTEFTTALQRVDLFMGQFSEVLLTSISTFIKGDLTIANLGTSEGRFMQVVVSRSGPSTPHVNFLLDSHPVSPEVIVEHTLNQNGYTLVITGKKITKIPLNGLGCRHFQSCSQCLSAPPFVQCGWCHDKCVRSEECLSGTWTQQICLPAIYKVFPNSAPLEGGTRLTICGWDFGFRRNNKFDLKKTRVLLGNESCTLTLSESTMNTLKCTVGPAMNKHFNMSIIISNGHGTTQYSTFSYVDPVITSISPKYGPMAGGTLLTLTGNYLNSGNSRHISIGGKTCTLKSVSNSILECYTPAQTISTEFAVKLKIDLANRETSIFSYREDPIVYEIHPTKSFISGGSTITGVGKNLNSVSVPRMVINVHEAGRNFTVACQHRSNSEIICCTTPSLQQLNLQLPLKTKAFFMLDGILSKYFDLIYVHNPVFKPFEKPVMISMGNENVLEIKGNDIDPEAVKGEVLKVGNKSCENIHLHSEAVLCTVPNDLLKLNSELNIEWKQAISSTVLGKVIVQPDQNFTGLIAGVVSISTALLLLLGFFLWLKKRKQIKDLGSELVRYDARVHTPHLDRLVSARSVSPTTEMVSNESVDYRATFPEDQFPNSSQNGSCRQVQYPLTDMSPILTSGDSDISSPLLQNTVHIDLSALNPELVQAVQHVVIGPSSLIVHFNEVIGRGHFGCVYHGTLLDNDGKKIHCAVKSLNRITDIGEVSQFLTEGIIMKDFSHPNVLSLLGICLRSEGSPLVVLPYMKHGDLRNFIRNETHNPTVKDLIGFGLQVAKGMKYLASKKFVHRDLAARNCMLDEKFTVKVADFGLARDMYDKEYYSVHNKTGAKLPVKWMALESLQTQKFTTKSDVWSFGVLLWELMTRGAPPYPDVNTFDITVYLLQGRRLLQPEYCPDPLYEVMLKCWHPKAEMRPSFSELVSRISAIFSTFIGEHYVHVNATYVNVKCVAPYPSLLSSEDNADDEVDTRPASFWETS

## COc1ccc2c(Oc3ccc(NC(=O)c4c(C)n(CC(C)(C)O)n(-c5ccccc5)c4=O)cc3F)ccnc2c1
[1]
  Activity: inactive
[2]
  IC50: 9 nM
[3]
  Activity: inactive
[4]
  IC50: 4 nM
[5]
  Activity: inactive

## Cc1[nH]c(/C=C2\C(=O)Nc3ccc(S(=O)(=O)Cc4c(Cl)cccc4Cl)cc32)c(C)c1C(=O)N1CCC[C@@H]1CN1CCCC1
[1]
  Activity: inactive
[3]
  Activity: inactive
[5]
  Activity: inactive

## O=C1N=C(NCc2cccs2)S/C1=C\c1ccc2ncccc2c1
[6]
  Activity: inactive

## COc1cccc2c1C(=O)c1c(O)c3c(c(O)c1C2=O)C[C@@](O)(C(=O)CO)C[C@@H]3O[C@H]1C[C@H](N)[C@H](O)[C@H](C)O1 [DOXORUBICIN]
[7]; Homo sapiens, T47D, 72 h
  IC50: 264 nM
[8]; Homo sapiens, ZR-75-1, 72 h
  IC50: 453 nM

## CN(Cc1cnc2nc(N)nc(N)c2n1)c1ccc(C(=O)N[C@@H](CCC(=O)O)C(=O)O)cc1 [METHOTREXATE]
[7]; Homo sapiens, T47D, 72 h
  IC50: 64.4 nM
[8]; Homo sapiens, ZR-75-1, 72 h
  IC50: 66 nM

## CC(=O)O[C@H]1C(=O)[C@@]2(C)[C@H]([C@H](OC(=O)c3ccccc3)[C@]3(O)C[C@H](OC(=O)[C@H](O)[C@@H](NC(=O)c4ccccc4)c4ccccc4)C(C)=C1C3(C)C)[C@]1(OC(C)=O)CO[C@@H]1C[C@@H]2O [PACLITAXEL]
[7]; Homo sapiens, T47D, 72 h
  IC50: 4 nM
[8]; Homo sapiens, ZR-75-1, 72 h
  IC50: 6.2 nM

## BLEOMYCIN
[7]; t47d
  IC50: 129 nM
[8]; zr-75-1
  IC50: 165 nM
